Source: the RNAGym collection of RNA variant scans (doi:10.1126/science.aae0568)
Fewer inactive variants are shown than the library holds.

B1: tRNA (parent)
chain: GUUCCGUUGGCGUAAUGGUAACGCGUCUCCCUCCUAAGGAGAAGACUGCGGGUUCGAGUCCCGUACGGAACG

Variants of: B1
Experiment: yeast fitness relative to wild type (ratio to wild type); higher = fitter; tRNA-Arg(CCU), competitive growth, 37 C, YPD
Outline: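 Variants of the tRNA-Arg(CCU) gene were chemically synthesised with a 3% per-site mutation rate across 69 sites and placed at the native genomic locus in Saccharomyces cerevisiae. Six parallel replicates of the pooled strains were competed in YPD at 37°C for 24 hours, and gene amplicons from the start and end populations were read by 100-nucleotide paired-end sequencing. Darwinian fitness relative to wild type was derived from changes in genotype frequencies. Genotypes required ≥ 100 starting reads, and estimates < 0.5 were set to 0.5.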

Variant | yeast fitness
C5A A42C U47A C49A G51U C61U G68A | ≤ 0.5
C4U U13A C46U U53A | 0.633
C4U U8A A36C C61U | ≤ 0.5
C5A C11G A21U A65C | ≤ 0.5
C5A C11U A14U C27U A36U A43G C46U | ≤ 0.5
C4U G50A G67A | 0.553
C4U G50A G67C | 0.578
C5A A14G C55A A70U | ≤ 0.5
C5A C22A A40G C60A | ≤ 0.5
C5A C34G C46U A70U | ≤ 0.5
C5A C31A A37C C46U | ≤ 0.5
C5A A37C G38C C55U | 0.598
C5A C24U G25C C30G G50C G56A C66U | ≤ 0.5
C5A A21U C55A | 0.572
C5A A15U A69C | ≤ 0.5
C5A A40C C46U G52C A70C | ≤ 0.5
C4U U26A G38A G63C | ≤ 0.5
C5A C33A A40C G41A U59A U64A C66G | 0.584
C5A A21C C24A A70U | ≤ 0.5
C4U G51C U59G U64C | ≤ 0.5
C4U U8A A20G C24A | ≤ 0.5
C5A C22G A65C | 0.582
C5A C31A C55A C61A G63A G67U | ≤ 0.5
C4U G68U | 0.888

Variant | yeast fitness
C4U G68A | 0.856
C4U G68C | 0.963
C5A A57G C60G | ≤ 0.5
C4U U26C C31A C49G G63C A69U | ≤ 0.5
C5A C33U A36G | 0.532
C4U G44A G58A | 0.974
C5A C24G C31G | 0.555
C5A C11G C61G | 0.502
C5A C11G G51A C62U | ≤ 0.5
C5A A14G A15G C22G A37U | ≤ 0.5
C5A C27A C34G | 0.507
C5A C29A A70U | ≤ 0.5
C4U G48C C66U | 0.729
C5A C22A G50C | 0.738
C4U U19A C30G A36C | 0.55
C4U U19A C27G A43U C46A C49U | ≤ 0.5
C5A A15U G25A U59C | ≤ 0.5
C5A C33A G38A A45C G52A U54G G67A | ≤ 0.5
C5A C30G C31G U32C | 0.598
C4U G58C A69C | 0.765
C4U G44C A57U | 0.595
C5A C27U A69U | 0.711
C5A A20U C31G | 0.585
C5A C22G C29A G67A | 0.531

Variant | yeast fitness
C4U U7A A36U A65G | 0.535
C5A C11G C24A C55U G63C | ≤ 0.5
C5A C46U U59C | 0.728
C5A C22G C49G G68C | 0.578
C5A A15G C31U | 0.657
C5A C11G G41C G68U | 0.524
C5A C11A C30U C31A C61A | ≤ 0.5
C5A C22U C49U G50C | ≤ 0.5
C4U G48A U54G | ≤ 0.5
C4U U16A A65C | 0.612
C5A C33G C49U C61G A69C | ≤ 0.5
C5A C46U C49U | 0.809
C5A A20C C22A C24U C31U G67A | ≤ 0.5
C4U U19C C31A | ≤ 0.5
C5A A14C A21U C34U G38C | ≤ 0.5
C4U U47A G67A | 0.607
C4U U8A U32G U35A C62U | 0.707
C4U U8G G12A C55U | ≤ 0.5
C5A A14U | 0.654
C5A A14G | 0.912
C4U U28C C29U G63C A65U | ≤ 0.5
C4U U16A A20G C66U | ≤ 0.5
C5A A57U | 0.669
C5A A45C C46G G48C U64C | ≤ 0.5

Variant | yeast fitness
C4U U8C C27G A45C U47C C55U | ≤ 0.5
C4U G52C | 0.726
C5A C11A C34A A40U | 0.696
C4U U13A | 1.1
C4U U13C | 0.884
C4U U8A U13C A37G C46A | ≤ 0.5
C5A A37C C49A G68U | ≤ 0.5
C5A C11U U13G C29G C33A U59A | ≤ 0.5
C4U U8A | 0.66
C4U U8C | 0.942
C4U U8G U19A A21C A70U | ≤ 0.5
C5A C22U C30U G68U | ≤ 0.5
C4U U7A C22U U54C C66U G68C A69U | ≤ 0.5
C5A C33A | 0.67
C5A C33U | 0.603
C4U U8A U16C A20U C29U A45C | ≤ 0.5
C5A A20U G23A C66U | ≤ 0.5
C5A C27G C33A A40U G48C U54A | 0.506
C5A A20U C31G C61U C66U | ≤ 0.5
C5A C33U C46G C66G G67A A69C | ≤ 0.5
C4U U35C A70U | 0.711
C5A C31A C49U | ≤ 0.5
C5A C33U G39C C55A G67C | ≤ 0.5
C5A A21C C30G C34U G38C C49U | ≤ 0.5

Variant | yeast fitness
C5A A45U G48A G56A | 0.706
C5A C22A C27G A43U C60A | ≤ 0.5
C5A A15C C29A A42C A45G | 0.551
C5A A15G A36G | ≤ 0.5
C5A A21C U54C | ≤ 0.5
C5A C27U G39C C49U G58C C62U | ≤ 0.5
C4U U47A U54C C61A | ≤ 0.5
C4U U13A G23A C24A A36U G39C C62A U64A | ≤ 0.5
C4U U28C A36C | ≤ 0.5
C4U G63C | 0.782
C4U G63A | 0.894
C4U U13A G23A A36U G39C C62A U64A | 0.537
C4U U7C A57U C61U | ≤ 0.5
C5A C24G C31G G51C U59G | ≤ 0.5
C5A C29U A69U | 0.632
C4U U8C A37U A45U C49U | ≤ 0.5
C5A C24A | 0.727
C5A C31U U35C C49G | ≤ 0.5
C4U U19A | 1.04
C4U U19C | 0.927
C4U U59C C61A | ≤ 0.5
C5A C31U G48C C55A A69C | ≤ 0.5
C5A C11G G41C | 0.561
C5A C27A U28G C55U | ≤ 0.5

Variant | yeast fitness
C5A A15U C31G G39A C49U G58A G67A | ≤ 0.5
C5A A21G | 0.942
C4U G44C A69U A70G | ≤ 0.5
C5A C29U | 0.731
C5A A14G A37G C49G C55U G56C G68A | ≤ 0.5
C5A A14G A20U A37C C49A | ≤ 0.5
C5A C11A G17C A43G | ≤ 0.5
C5A A14C A45G | ≤ 0.5
C5A A20C A57U | ≤ 0.5
C5A A14G A20G C30A A40U G41C C61G G63C | ≤ 0.5
C4U G67C | 0.829
C4U U7A C49U | 0.58
C5A C27G | 0.709
C5A C24U C62U | 0.624
C4U U16A A20U U35C G39C A42C G48A | 0.582
C5A C22U G39A U47C C61U | ≤ 0.5
C4U G44A C61G | ≤ 0.5
C5A C30G A36G A57U A65U | ≤ 0.5
C5A C27U A37U | ≤ 0.5
C4U U7A U13A U32C G44C | 0.718
C5A C33U C46A | ≤ 0.5
C5A C33U C46G | ≤ 0.5
C5A C29G G56C U59A | 0.717
C4U U8G A15U | ≤ 0.5

Variant | yeast fitness
C4U U13A A14U C29U A37G A57C | ≤ 0.5
C5A C30A G51A | ≤ 0.5
C5A A21G C31G | 0.62
C5A C11G U28A A40U C55A | ≤ 0.5
C5A C31U C33U A42C C49U A65C | ≤ 0.5
C5A C27U G39C | ≤ 0.5
C4U G52A A70U | 0.604
C5A A20C C61U | ≤ 0.5
C5A A65C G68C | ≤ 0.5
C5A A65C G68A | 0.628
C4U U28G | 0.772
C4U U28C | 1.02
C5A C11U A21G C24A G52A C60A A69G | ≤ 0.5
C5A A14U C24U A40C | 0.564
C5A C29A C30G C55U C61G A65C | 0.554
C5A C11G G41C A57G | 0.554
C4U U7A A20G G23A U26G | ≤ 0.5
C4U U13C U26A G63C | ≤ 0.5
C5A A14C U26A C34U C55G | ≤ 0.5
C5A A14G C24G C31U A43G | ≤ 0.5
C4U U7A A36U A70G | ≤ 0.5
C5A A40U C60U C61G | 0.525
C5A C34U G41C A69G | ≤ 0.5
